This is a sample that favours compounds with a hit; in the whole collection about 3.7% have one here.
KCNK3 inh: human KCNK3 channel inhibition, primary screen; O14649; CHO-KCNK3 thallium flux, FluxOR fluorescence; active compounds read low; B-score at 10 µM; 340,000 compounds, 0.84% hits;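 active means B-score under library mean minus 4 SD, starting fluorescence ratio at most library mean plus 5 SD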;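 further: more negative B-score means stronger inhibition of thallium flux through KCNK3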
Kir21 inh: Kir2.1 (mouse) channel inhibition | B-score at 10 µM | P35561 | 310,000 compounds, 0.85% hits | HEK293-Kir2.1, FluxOR thallium flux fluorescence; active compounds read low | AID 1672;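 active means fluorescence ratio B-score at or below minus 3 SD of library scores, with starting-brightness B-score within 2 SD, cut at about -4.2 in these data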;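 further: channel flux triggered by added potassium and thallium sulfate stimulus; B-score of peak minus minimum fluorescence over baseline after thallium stimulus; more negative B-score means stronger Kir2.1 block with less thallium influx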
KCNK9 block: blocks the human KCNK9 two-pore domain potassium channel; B-score at 10 µM; AID 488922; Q9NPC2; HEK293 KCNK9, FluxOR thallium flux fluorescence; active compounds read low; 310,000 compounds, 1.2% hits;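 active means ratio B-score over 3 SD below the library mean, with starting fluorescence within 5 SD of its mean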;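 further: negative B-score means less thallium flux so channel inhibition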
KCNQ1 act: human KCNQ1 channel potentiation or activation | B-score at 10 µM | 310,000 compounds, 0.35% hits | P51787 | CHO-K1 KCNQ1, thallium flux FluxOR fluorescence; active compounds read high;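 active means fluorescence ratio B-score, a plate-corrected score, at least three library SD, with initial intensity B-score within 5 SD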
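Assay system: CHO-K1 cells stably expressing KCNQ1; Medium: assay buffer with matched DMSO; Also added: K+/Tl+ depolarizing stimulus; Dosing: single dose; Timing: dye 90 min, compound 20 min, room temperature; Measured by: kinetic FluxOR thallium fluorescence, 10-s 1-Hz baseline, 110-s post-stimulus read; Read-out: peak-minus-minimum fluorescence over initial fluorescence, negative-control normalized, B-scored.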
hERG rescue: shields human hERG channel from block by proarrhythmic agents; Q12809; CHO-hERG, FluxOR thallium flux, dofetilide IC70 present; activation (rescue from dofetilide block), less the hit threshold, % at 10 µM; 310,000 compounds, 0.51% hits; AID 1511;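 active means activation above the mean of controls blocked by dofetilide plus 5 SD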;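 further: thallium influx through hERG after potassium depolarization seen as dye fluorescence rise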
KCNQ1 inh: human KCNQ1 channel inhibition; P51787; CHO-K1 KCNQ1, FluxOR thallium flux fluorescence; active compounds read high; B-score at 10 µM; 310,000 compounds, 1.3% hits; AID 2642;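 active means compounds whose thallium flux B-score, printed positive for inhibition, exceeds three library SD while starting fluorescence stays within three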;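 further: channel opened by potassium depolarization with thallium stimulus after 20 min compound exposure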
An asterisk follows results filed as active; i = inactive; . = no result shown.

SMILES | KCNK3 inh | Kir21 inh | KCNK9 block | KCNQ1 act | hERG rescue | KCNQ1 inh
CC(=O)N(Cc1ccc(Br)cc1)c1cccc(C)c1C | i | -4.9* | i | i | -6 | i
COc1cc(/C=N/O)cc(Br)c1OCc1ccc(Cl)cc1 | i | 0.68 | i | i | -9 | i
COCCN(CCOC)c1nc(S(=O)(=O)c2ccc(C)cc2)c(Cl)s1 | i | -1.2 | -7.8* | i | -5 | i
COc1ccc(C[C@H]2CN3C(=NC[C@@H]3Cc3ccccc3)N2CCNC(=O)CCC2CCCCC2)cc1 | i | -11* | i | i | -28 | i
Oc1c(Cl)cc(Cl)cc1/C=N/c1nc(-c2ccc(Cl)cc2)cs1 | i | 1.7 | i | i | 3 | i
N#CCCN(C(=O)COC(=O)c1cc(=O)[nH]c2ccccc12)c1ccccc1 | i | . | . | . | . | .
O=C(CSc1ncnc2sc3c(c12)CCC3)N1CCOCC1 | i | -0.82 | i | i | -5 | i
CC(C)[C@H](NC(=O)[C@@H]1CSC2c3ccccc3C(=O)N21)C(=O)N1CCCCC1 (some centres undefined) | i | -0.55 | i | i | -7 | i
CN(C)CCCNC(=O)c1ccc(-c2nc(-c3ccc(Cl)cc3)cs2)cc1 | i | -4.7* | -7.2* | i | -39 | i
Cc1cc(C(=O)CSc2nc(N)cc(N)n2)c(C)n1CC1CCCO1 (centres undefined) | i | . | . | . | . | .
CC(=O)N(CCC(Cc1ccccc1)c1ccco1)Cc1ccco1 (centres undefined) | i | -12* | i | i | -15 | i
CN(/C=C/C(=C\C=[N+](C)c1ccccc1)OCCCS(=O)(=O)[O-])c1ccccc1 | i | -4.6 | i | i | -19 | 6*
COc1ccccc1-c1n[nH]c(=S)n1Cc1ccco1 | . | -0.94 | i | i | -10 | i
COc1ccccc1NS(=O)(=O)c1cccc(C(=O)N2CCN(C(=O)c3ccco3)CC2)c1 | i | . | . | . | . | .
CCOc1ccc(CNCCN2CCCC2)cc1 | i | -2 | i | i | -9 | 7*
CCOc1ccccc1C(=O)Nc1cccc2cccnc12 | i | 0.07 | i | i | -9 | i
Nc1nc(N)c(N=Nc2ccc(C(=O)O)cc2)c(N)n1 | i | 0.05 | i | 11* | -7 | i
COc1ccccc1NC(=O)c1ccc(CSc2ncccn2)cc1 | . | 0.88 | i | i | -5 | i
O=C(NCC(c1cccs1)N1CCOCC1)c1ccccc1NS(=O)(=O)c1ccc(Cl)c([N+](=O)[O-])c1 (centres undefined) | i | 0.5 | i | i | -13 | 13*
N#Cc1cc(C(=O)c2cc(F)ccc2O)cn(-c2nccs2)c1=O | i | -7.4 | i | i | -13 | 8*
Cc1cc(Br)ccc1NC(=S)Nc1cccc([N+](=O)[O-])c1 | i | -0.99 | i | i | -18 | 10*
CCc1ccc(S(=O)(=O)NCc2csc(-c3ccccc3)n2)s1 | i | -6.3* | i | i | -7 | i
Cc1cc(Cl)ccc1OCC(=O)NNC(=O)C1CCCO1 (centres undefined) | i | -2.2 | i | 26* | -5 | i
C=CCn1c(SCc2ccc(C(=O)Nc3nccs3)cc2)nnc1-c1ccc(C)c(Cl)c1 | i | -1.3 | -7.2* | i | -7 | i
CC(C)(C)c1ccc(C(=O)NNC(=O)CCC(=O)Nc2ccccc2)cc1 | i | -1.5 | i | i | -8 | i
CC(C(=O)N1CCN(Cc2ccc3c(c2)OCO3)CC1)n1cc([N+](=O)[O-])cn1 (centres undefined) | i | 1.1 | i | i | -8 | i
O=C(C=Cc1ccccc1O)c1ccccc1O | i | . | . | . | . | .
O=C(N=Nc1c(O)[nH]c2ccc([N+](=O)[O-])cc12)c1cc(-c2ccccc2Cl)nc2ccccc12 | i | -0.02 | i | i | 15* | i

Screening data from PubChem BioAssay.
